Source: ChEMBL document CHEMBL1124025, “(Acyloxy)alkyl carbamates as novel bioreversible prodrugs for amines: increased permeation through biological membranes” (J Med Chem, 1988)

Columns and labels:
[1] = species on record: Rattus norvegicus; experiment: Percent diffusion through fuzzy rat skin after 48 h of incubation; assay type: ADME; details: in vitro
How it was run: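 Whole ventral and dorsal skin from 8-week fuzzy rats (about 250 g) mounted in diffusion cells. Receptor was pH 7.0 phosphate-buffered 0.15 M NaCl with 22 ppm gentamicin. Ethanolic test solution spread on the skin surface. Cells occluded at 32 °C, stirred at 150 rpm, and 0.2 mL sampled with buffer replacement over 48 h. HPLC/UV quantitation; run in triplicate.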

[2] = Hydrolysis half-life at 37 degree C in phosphate buffer at pH 7.4; assay type: ADME
How it was run: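 Done as for the plasma runs but in pH 7.4 Sorensen's buffer at 37 °C. 0.1–0.2 mg prodrug added from a small DMSO drop, sampled at time points, and analysed by direct-injection HPLC for prodrug loss and/or parent amine formation. External-standard quantitation.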

[3] = Hydrolysis half-life at 37 degree C in rat plasma; assay type: ADME
How it was run: (§1)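 0.1–0.2 mg prodrug in a small drop of DMSO, mixed with 1 mL plasma held at 37 °C in a thermostated water bath. Samples drawn at intervals and injected directly onto HPLC to follow loss of prodrug and/or appearance of the parent amine; concentrations by external standard from peak areas. Half-life derived from the time course.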

[4] = Hydrolysis half-life at 37 degree C in dog plasma; assay type: ADME, Canis lupus familiaris; how it was run: as §1

Compound	Diffusion [1]	half-life [2]	half-life [3]	half-life [4]
CC(C)NCC(O)COc1cccc2[nH]ccc12 (stereo not drawn) [PINDOLOL]	0.03%	–	–	–
CC(=O)OC(C)OC(=O)N(CC(O)COc1cccc2ccccc12)C(C)C (stereo not drawn)	0.45%	44.5 h	3 min	–
CC(=O)OC(C)OC(=O)N(CC(O)COc1cccc2[nH]ccc12)C(C)C (stereo not drawn)	0.35%	–	–	–
CC(C)NCC(O)COc1cccc2ccccc12 (stereo not drawn) [PROPRANOLOL]	2.4%	–	–	–
CC(C)NCC(O)COc1ccc(CC(N)=O)cc1 (stereo not drawn) [ATENOLOL]	0.13%	–	–	–
CC(=O)OC(C)OC(=O)N(CC(O)COc1ccc(CC(N)=O)cc1)C(C)C (stereo not drawn)	0.49%	–	–	–
CC(=O)OCOC(=O)N(CC(O)COc1nsnc1N1CCOCC1)C(C)(C)C (stereo not drawn)	0.53%	23.5 h	3 min	9.7 min
CC(C)(C)NC[C@H](O)COc1nsnc1N1CCOCC1 [TIMOLOL]	18.14%	–	–	–
